Our source for the Activity and Ratio values is ChEMBL document CHEMBL3272049, “Estrogen potentiating activity of two spiro compounds having approximately similar molecular dimensions to stilbestrol” (1977).

What all share (assay type): functional
Holding throughout (settings): route intraperitoneal

The test system of experiment [1] is Mus musculus. The experiment in a line: Estrogenic activity in albino CFLP-ICI strain 1 mouse assessed as change in uterus weight at 0.1 mg/kg, ip qd for three consecutive days measured 24 hrs post last dose (reference value: 6.9 +/- 0.7 mg).
The test system of experiment [2] is Mus musculus. The experiment in a line: Estrogenic activity in albino CFLP-ICI strain 1 mouse assessed as change in uterus weight at 10 mg/kg, ip qd for three consecutive days measured 24 hrs post last dose (reference value: 6.9 +/- 0.7 mg).
Experiment [3] relates to Mus musculus. In words: Estrogenic activity in albino CFLP-ICI strain 1 mouse assessed as uterine ratio at 0.1 mg/kg, ip qd for three consecutive days measured 24 hrs post last dose relative to body weight.
The test system of experiment [4] is Mus musculus. In words: Estrogenic activity in albino CFLP-ICI strain 1 mouse assessed as uterine ratio at 10 mg/kg, ip qd for three consecutive days measured 24 hrs post last dose relative to body weight.
The test system of experiment [5] is Mus musculus. The experiment in a line: Potentiation of stilbesterol-induced estrogenic activity in albino CFLP-ICI strain 1 mouse assessed as change in uterus weight at 0.01 mg/kg, ip qd for three consecutive days measured 24 hrs post last dose relative to control. In a few lines:
(§1)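 Mice received stilbestrol 0.01 mg/kg together with graded doses of spiro derivative, both in arachis oil, ip once daily at 10.00 h for three consecutive days; comparison group got stilbestrol alone. Killed by cervical dislocation 24 h after final dose. Uteri dissected free of fat, blotted and weighed. Uterine ratio = uterine weight (mg)/body weight (g) × 100; mean ± SE.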

Experiment [6] concerns Mus musculus. The experiment in a line: Potentiation of stilbesterol-induced estrogenic activity in albino CFLP-ICI strain 1 mouse assessed as change in uterus weight at 10 mg/kg, ip qd for three consecutive days measured 24 hrs post last dose relative to control. The procedure, abridged: as §1
Experiment [7] concerns Mus musculus. The experiment in a line: Potentiation of stilbesterol-induced estrogenic activity in albino CFLP-ICI strain 1 mouse assessed as change in uterus weight at 0.001 mg/kg, ip qd for three consecutive days measured 24 hrs post last dose relative to control. In a few lines: as §1
In experiment [8] the test system is Mus musculus. The experiment in a line: Potentiation of stilbesterol-induced estrogenic activity in albino CFLP-ICI strain 1 mouse assessed as change in uterus weight at 0.1 mg/kg, ip qd for three consecutive days measured 24 hrs post last dose relative to control. In a few lines:
as §1

Experiment [9] has as its system Mus musculus. In words: Potentiation of stilbesterol-induced estrogenic activity in albino CFLP-ICI strain 1 mouse assessed as uterine ratio at 0.01 mg/kg, ip qd for three consecutive days measured 24 hrs post last dose relative to body weight. In a few lines:
as §1

The test system of experiment [10] is Mus musculus. The experiment in a line: Potentiation of stilbesterol-induced estrogenic activity in albino CFLP-ICI strain 1 mouse assessed as uterine ratio at 10 mg/kg, ip qd for three consecutive days measured 24 hrs post last dose relative to body weight. The procedure, abridged:
as §1

In experiment [11] the test system is Mus musculus. The experiment in a line: Potentiation of stilbesterol-induced estrogenic activity in albino CFLP-ICI strain 1 mouse assessed as uterine ratio at 0.001 mg/kg, ip qd for three consecutive days measured 24 hrs post last dose relative to body weight. In a few lines: as §1
Experiment [12] has as its system Mus musculus. The experiment in a line: Potentiation of stilbesterol-induced estrogenic activity in albino CFLP-ICI strain 1 mouse assessed as uterine ratio at 0.1 mg/kg, ip qd for three consecutive days measured 24 hrs post last dose relative to body weight. The procedure, abridged:
as §1

In experiment [13] the test system is Mus musculus. The experiment in a line: Estrogenic activity in albino CFLP-ICI strain 1 mouse assessed as change in uterus weight at 0.01 mg/kg, ip qd for three consecutive days measured 24 hrs post last dose (reference value: 6.9 +/- 0.7 mg).
The subject of experiment [14] is Mus musculus. In words: Estrogenic activity in albino CFLP-ICI strain 1 mouse assessed as uterine ratio at 0.01 mg/kg, ip qd for three consecutive days measured 24 hrs post last dose relative to body weight.

Consider `O=C1CCC2(CC1)CCc1ccccc1C2=O`, for which the Activity in the experiment on Mus musculus [1] came to 10 mg; in the experiment with Mus musculus [2] it was 6.9 mg; in the experiment with Mus musculus [5] it was 37.1 mg; with Mus musculus [6] it was 36.5 mg; in the experiment with Mus musculus [7], 29.9 mg; in the experiment with Mus musculus [8] it was 30.7 mg. For the same molecule, the Ratio in the experiment with Mus musculus [3] amounted to 78; in the experiment with Mus musculus [4], 64; in the experiment with Mus musculus [9] it was 377; in the experiment on Mus musculus [10], 293; with Mus musculus [11], 306; with Mus musculus [12] it was 293.
For the molecule `OC1CCC2(CC1)Cc1ccccc1C2O` (configuration not stated), the Activity in the experiment on Mus musculus [1] is 7.4 mg; with Mus musculus [2] it was 9.7 mg; in the experiment with Mus musculus [5], 24.5 mg; with Mus musculus [6] it was 29.2 mg. Also, the Ratio was found to be 80 in the experiment on Mus musculus [3], 86 in the experiment with Mus musculus [4], 225 with Mus musculus [9] and 247 in the experiment on Mus musculus [10].
For `CC/C(=C(/CC)c1ccc(O)cc1)c1ccc(O)cc1` [DIETHYLSTILBESTROL], in the experiment on Mus musculus [13], the Activity amounted to 17.5 mg. For the same molecule, the Ratio with Mus musculus [14] was 167.
